# ADAM17 inh: inhibitors of human ADAM17; hit rate 0.83% among 370,000; recombinant ADAM17, EDANS/DABCYL FRET peptide cleavage; inhibition, % at 6.95 µM; P78536;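 active = inhibition above the mean of compounds lying between control limits plus 3 SD, set per campaign, cut at about 8.5% in these data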;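 also: 0% = DMSO-only wells as the low control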
# Target sequence (P78536 215-824 limits assumed): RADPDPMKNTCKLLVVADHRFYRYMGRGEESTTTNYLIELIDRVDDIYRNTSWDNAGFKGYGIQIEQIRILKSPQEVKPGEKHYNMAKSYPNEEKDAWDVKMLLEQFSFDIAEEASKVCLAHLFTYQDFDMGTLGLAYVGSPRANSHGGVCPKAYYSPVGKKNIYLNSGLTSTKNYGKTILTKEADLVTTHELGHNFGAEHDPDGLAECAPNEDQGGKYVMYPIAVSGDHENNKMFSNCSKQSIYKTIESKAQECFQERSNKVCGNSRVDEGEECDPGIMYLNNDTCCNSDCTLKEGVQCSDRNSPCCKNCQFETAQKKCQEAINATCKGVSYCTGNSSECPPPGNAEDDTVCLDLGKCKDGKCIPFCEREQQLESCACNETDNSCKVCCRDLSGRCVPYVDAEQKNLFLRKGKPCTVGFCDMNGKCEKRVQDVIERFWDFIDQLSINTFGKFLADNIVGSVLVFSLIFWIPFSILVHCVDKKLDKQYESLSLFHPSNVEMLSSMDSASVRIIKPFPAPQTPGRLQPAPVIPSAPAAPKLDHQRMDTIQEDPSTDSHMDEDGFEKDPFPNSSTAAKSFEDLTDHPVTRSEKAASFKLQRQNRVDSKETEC
# MPTP inh: blocks calcium-induced mitochondrial swelling; isolated mouse mitochondria, Ca2+ swelling absorbance, 30 min; inhibition, % at 10 µM; hit rate 1.4% among 360,000;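 active = inhibition of 50% or more, scaled per plate between neutral and stimulator controls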;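 also: 0% = DMSO wells given calcium and 100% = 1 mM EGTA wells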
# V-ATPase pHluor: regulators of yeast V-ATPase proton transport. S. cerevisiae, pHLuorin cytosolic pH fluorescence. response, % at 10 µM. hit rate 0.37% among 350,000. AID 504577; in the data active = response mostly above about 7.3%, no sharp cut-off; inactive = mostly below about 5.4%; also: actives read high
# ADAM10 inh: inhibits human ADAM10; inhibition, % at 7 µM; hit rate 0.62% among 370,000; O14672; recombinant ADAM10, EDANS/DABCYL FRET peptide cleavage, 3 h;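 active = inhibition above a per-campaign cutoff equal to the mean of compounds falling between control-based bounds plus 3 SD, cut at about 20% in these data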;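 also: 0% = DMSO wells while the 100% control is not disclosed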
# aDG glyco act: increases alpha dystroglycan glycosylation. hit rate 0.22% among 360,000. AID 624168. activation, % at 10 µM. Pro5-aDG cells, alpha-DG glycosylation AlphaScreen (IIH6); 0% Pro5, 100% B10-LARGE cell signal;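 active = activation of at least 8% versus controls, or a plate z-score of at least 8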;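 also: Pro5 are CHO cells carrying HIG-tagged alpha-DG that lacks glycosylation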
# Lipid droplet: hepatic lipid droplet formation modulation; inhibition, % at 6.5 µM; hit rate 0.4% among 240,000; AML12 mouse hepatocytes, oleate lipid droplets, BODIPY imaging; AID 1656;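 active = lipid droplet intensity inhibited by at least 50%, with more than 500 cells counted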
#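 material = mouse AML12 hepatocyte cell line, fixed after treatment | also added = 100 µM oleic acid challenge | doses = compound at 6.5 µM only | schedule = overnight exposure | technique = Image-based BODIPY and DAPI two-channel analysis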
# ADAM10 ctr: counter-screen for ADAM17 exosite inhibitors: inhibitors of human ADAM10. shares compounds with ADAM17 inh. recombinant ADAM10, EDANS/DABCYL FRET peptide cleavage, 3 h. inhibition, % at 6.95 µM. hit rate 47% among 2,900. AID 743256;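 active = mean inhibition over the triplicate runs exceeds the activity threshold set in the earlier primary screen, cut at about 20% in these data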;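 also: 0% = DMSO wells and 100% = marimastat wells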
# ADAM17 confirm: confirmation of inhibitors of human ADAM17; shares compounds with ADAM17 inh; recombinant ADAM17, EDANS/DABCYL QFRET peptide cleavage; inhibition, % at 6.95 µM; hit rate 65% among 2,900; AID 743257;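 active = mean inhibition across replicates above the hit cutoff set in the primary screen, cut at about 8.5% in these data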;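 also: 0% = DMSO wells and 100% = marimastat wells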
# Numbers without * were called inactive; / = no result given. Shown are actives, neighbours in structure and some others; about 3.1% of the full set was active somewhere.
SMILES,ADAM17 inh,MPTP inh,V-ATPase pHluor,ADAM10 inh,aDG glyco act,Lipid droplet,ADAM10 ctr,ADAM17 confirm
O=C(NCCCNC(=O)c1ccccn1)c1ccc(F)cc1,-6,-2,-1,5,0,-3,/,/
CNC(=O)c1c(NC(=O)c2ccc(S(=O)(=O)N3CCCC3)cc2)sc2c1CCN(C(C)C)C2,1,/,/,-5,/,-1,/,/
Cc1cc(=O)[nH]c(SCC(=O)Nc2ccc(F)c(F)c2)n1,-1,/,/,-7,/,/,/,/
NS(=O)(=O)c1ccc(N/N=C2/CCCCC2C2CCCCC2)c([N+](=O)[O-])c1 (stereo unspecified),12*,18,-4,18,0,26,17,8.7*
C=CCN1[C@@H](C)COc2cccc(F)c2S1(=O)=O,-3,/,/,-2,/,/,/,/
CCCCS(=O)(=O)N1C2=NC3=C(C(=O)N(CCOC)C3=O)C3N(C)c4ccccc4[C@]23C[C@H]1CO (stereo partly specified),-3,/,/,-4,/,/,/,/
COc1ccc(N2CCC(CNC(=O)Nc3ccccc3)C2)cc1 (stereo unspecified),14*,1,-3,9,0,2,3,8
CCOc1ccc(N=C2SC(C(=O)Nc3ccccc3C#N)C(N)=C2C(=O)Nc2ccc(Cl)cc2)cc1 (stereo unspecified),9.4*,23,-5,16,0,-22,21*,16*
CCOC(=O)N1CCN(C(=O)c2ccc(N(Cc3ccc(C)cc3)S(C)(=O)=O)cc2)CC1,9.0*,4,-2,7,0,-6,-2,0
CC12CCC(C(=O)Nc3ccc(SC(F)F)cc3)(CC1=O)C2(C)C (stereo unspecified),15*,4,3,10,0,/,0,4
O=C(CSc1ccc(-c2ccco2)nn1)c1ccc(F)cc1,9.4*,2,5,19,0,15,7,6
O=C1c2cccc(O)c2C(=O)c2c(O)cccc21,/,/,/,/,/,-14,/,/
O=C(CSc1nc2ccccc2nc1N1CCOCC1)N1CCN(S(=O)(=O)c2cccc([N+](=O)[O-])c2)CC1,1,/,/,1,/,/,/,/
CCCC#Cc1ccc2c(c1)O[C@H](CN(C)S(=O)(=O)c1cccc(OC)c1)[C@H](C)CN([C@H](C)CO)S2(=O)=O,9.6*,-1,-3,12,0,/,25*,13*
Cc1nn(-c2ccccc2)c2sc(C(=O)NCc3ccc4c(c3)OCO4)cc12,6,/,/,12,/,/,/,/
COC(=O)C[C@H]1CC[C@H]2[C@@H](COc3ccc(NC(=O)Nc4ccccc4)cc3C(=O)N2C)O1,-2,/,/,-5,/,/,/,/
CCCCN1c2ccccc2N(CCCO)c2cc(C)nnc21,9.8*,-2,1,15,0,/,-8,0
CN1CC=C(c2ccc(C(F)(F)F)cc2)N(c2ccccc2)C1=O,-2,/,/,2,/,/,/,/
COc1ccc(Cn2ccc3ccc(-c4ccc5ccn(C(=O)c6ccccc6C)c5c4)cc32)cc1,-8,/,/,-44,/,/,/,/
CCCCOc1cccc(C(=O)NCCc2ccccc2-c2ccccc2CCC(=O)NCc2ccccc2)c1,-1,/,/,-5,/,/,/,/
C[C@@H]1CCCCO[C@H](CN(C)S(=O)(=O)c2cccs2)[C@H](C)CN([C@@H](C)CO)C(=O)c2cc(NC(=O)NC3CCCCC3)ccc2O1,11*,-3,2,15,0,/,28*,16*
COc1cccc2cc(/C(=N/O)c3ccc(Br)cc3)oc12,12*,1,-4,13,0,-17,16,11*
COC(=O)C1CCCN(C(=O)C2CCN(S(=O)(=O)c3ccc([N+](=O)[O-])cc3)CC2)C1 (stereo unspecified),-2,/,/,0,/,/,/,/
Cc1ccccc1C1C2=C(Nc3[nH]n(-c4ccccc4)c(=O)c31)c1ccccc1C2=O (stereo unspecified),/,/,/,/,/,2,/,/
Cc1ccc(C2=NS(=O)(=O)N(C)C(C(=O)Nc3ccc4c(c3)OCO4)=C2)cc1,13*,9,4,11,0,-7,20,14*
O=C(CSc1nnc(COc2ccccc2)n1Cc1ccco1)Nc1ccc2c(c1)OCO2,4,/,/,3,/,/,/,/

# High-throughput results from PubChem BioAssay.
